For one molecule, IC50 results are on record in BindingDB's records for doi:10.1016/j.bmc.2008.10.024 (National Cancer Institute-Frederick, 2008).

In this experiment the target is E3 ubiquitin-protein ligase Mdm2 (Homo sapiens, UniProt Q00987). In words: Inhibition of GST fused human Hdm2 assessed as polyubiquitylation by electrochemiluminescence assay. An outline of the steps: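 Cell-free ubiquitylation. Lysate GST-Hdm2 captured on glutathione-coated wells for 1 h at RT. E1/UbcH5B were pre-charged with ubiquitin, ATP and DTT in PBS for 30 min, then added with sample for 30 min at RT. Read-out was ruthenium anti-polyubiquitin electrochemiluminescence, normalised between no-inhibitor (0%) and EDTA (100%). Tested at 100–0.02 µg/mL in quadruplicate.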

A word on the IC50: it is the concentration that inhibits the measured activity by half.

Chain of E3 ubiquitin-protein ligase Mdm2 (Q00987 whole entry, the tested form may be a part): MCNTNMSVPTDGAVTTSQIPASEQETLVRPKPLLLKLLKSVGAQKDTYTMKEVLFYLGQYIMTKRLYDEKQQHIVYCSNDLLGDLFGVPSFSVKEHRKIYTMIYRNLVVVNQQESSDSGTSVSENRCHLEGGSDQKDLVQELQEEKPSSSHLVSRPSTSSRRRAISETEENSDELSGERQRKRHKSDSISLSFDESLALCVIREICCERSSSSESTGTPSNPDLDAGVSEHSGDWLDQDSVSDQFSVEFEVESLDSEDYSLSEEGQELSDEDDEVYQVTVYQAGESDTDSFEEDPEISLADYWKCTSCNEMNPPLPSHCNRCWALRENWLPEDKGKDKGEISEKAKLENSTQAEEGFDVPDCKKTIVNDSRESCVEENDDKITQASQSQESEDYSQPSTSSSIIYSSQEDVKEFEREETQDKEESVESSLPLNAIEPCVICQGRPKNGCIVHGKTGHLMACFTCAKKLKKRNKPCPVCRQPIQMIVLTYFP

As for `NCCc1c2c(c3c4c(c5ccccc5nc14)C=CN3)OCS2` [Lissoclinidine B], the 50% inhibitory concentration (IC50) is 58.6 µM.
